In ChEMBL document CHEMBL1125797, “Synthesis, characterization and myocardial uptake of cationic bis(arene)technetium(I) complexes” (J Med Chem, 1991):

Assays:
Rattus norvegicus [1] = experiment: Biodistribution of compound in rat lungs at 1440 min after intravenous administration; format: ADME, organism-based, Lung; conditions: in vivo, 24 h
Procedure, shortened: (§1)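 Rats received the 99mTc complex in normal saline (~12.5 μCi/mL) by lateral tail vein injection at ~25 μCi/kg and were killed by cervical dislocation at the stated time. Tissues were washed with saline, blotted, weighed and γ-counted to give percent injected dose/g. Time-course values are averages of male and female rats.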

Rattus norvegicus [2] = experiment: Biodistribution of compound in rat lungs at 180 min after intravenous administration; format: ADME, organism-based, Lung; conditions: in vivo, 3 h; procedure, shortened: as §1
Rattus norvegicus [3] = experiment: Biodistribution of compound in rat lungs at 360 min after intravenous administration; format: ADME, organism-based, Lung; conditions: in vivo, 6 h; procedure, shortened: as §1
Rattus norvegicus [4] = experiment: Biodistribution of compound in rat lungs at 45 min after intravenous administration; format: ADME, organism-based, Lung; conditions: in vivo, 0.75 h; procedure, shortened: as §1
Rattus norvegicus [5] = experiment: Biodistribution of compound in rat lungs at 5 min after intravenous administration; format: ADME, organism-based, Lung; conditions: in vivo; procedure, shortened: as §1
Rattus norvegicus [6] = experiment: Biodistribution of compound in rat lungs at 90 min after intravenous administration; format: ADME, organism-based, Lung; conditions: in vivo, 1.5 h; procedure, shortened: as §1
Rattus norvegicus [7] = experiment: Biodistribution of compound in rat muscle at 1440 min after intravenous administration; format: ADME, organism-based, Muscle tissue; conditions: in vivo, 24 h; procedure, shortened: as §1
Rattus norvegicus [8] = experiment: Biodistribution of compound in rat muscle at 180 min after intravenous administration; format: ADME, organism-based, Muscle tissue; conditions: in vivo, 3 h; procedure, shortened: as §1
Rattus norvegicus [9] = experiment: Biodistribution of compound in rat muscle at 360 min after intravenous administration; format: ADME, organism-based, Muscle tissue; conditions: in vivo, 6 h; procedure, shortened: as §1
Rattus norvegicus [10] = experiment: Biodistribution of compound in rat muscle at 45 min after intravenous administration; format: ADME, organism-based, Muscle tissue; conditions: in vivo, 0.75 h; procedure, shortened: as §1
Rattus norvegicus [11] = experiment: Biodistribution of compound in rat muscle at 5 min after intravenous administration; format: ADME, organism-based, Muscle tissue; conditions: in vivo; procedure, shortened: as §1
Rattus norvegicus [12] = experiment: Biodistribution of compound in rat muscle at 90 min after intravenous administration; format: ADME, organism-based, Muscle tissue; conditions: in vivo, 1.5 h; procedure, shortened: as §1
Rattus norvegicus [13] = experiment: Biodistribution of compound in rat bone at 1440 min after intravenous administration; format: ADME, organism-based, Bone element; conditions: in vivo, 24 h
Procedure, shortened: (§2)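 Time course in Sprague-Dawley rats after lateral tail-vein injection of the 99mTc complex in normal saline (~12.5 μCi/mL) at ~25 μCi/kg. Tissues were sampled at the stated times, washed with saline, blotted, weighed and γ-counted to give percent injected dose per g. Values are averages of male and female rats.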

Rattus norvegicus [14] = experiment: Biodistribution of compound in rat bone at 180 min after intravenous administration; format: ADME, organism-based, Bone element; conditions: in vivo, 3 h; procedure, shortened: as §2
Rattus norvegicus [15] = experiment: Biodistribution of compound in rat bone at 45 min after intravenous administration; format: ADME, organism-based, Bone element; conditions: in vivo, 0.75 h; procedure, shortened: as §2
Rattus norvegicus [16] = experiment: Biodistribution of compound in rat bone at 5 min after intravenous administration; format: ADME, organism-based, Bone element; conditions: in vivo; procedure, shortened: as §2
Rattus norvegicus [17] = experiment: Biodistribution of compound in rat bone at 90 min after intravenous administration; format: ADME, organism-based, Bone element; conditions: in vivo, 1.5 h; procedure, shortened: as §2
Rattus norvegicus [18] = experiment: Biodistribution of compound in rat bone marrow at 1440 min after intravenous administration; format: ADME, organism-based; conditions: in vivo, 24 h; procedure, shortened: as §2
Rattus norvegicus [19] = experiment: Biodistribution of compound in rat bone marrow at 180 min after intravenous administration; format: ADME, organism-based; conditions: in vivo, 3 h; procedure, shortened: as §2
Rattus norvegicus [20] = experiment: Biodistribution of compound in rat bone marrow at 360 min after intravenous administration; format: ADME, organism-based; conditions: in vivo, 6 h; procedure, shortened: as §2
Rattus norvegicus [21] = experiment: Biodistribution of compound in rat bone marrow at 45 min after intravenous administration; format: ADME, organism-based; conditions: in vivo, 0.75 h; procedure, shortened: as §2
Rattus norvegicus [22] = experiment: Biodistribution of compound in rat bone marrow at 90 min after intravenous administration; format: ADME, organism-based; conditions: in vivo, 1.5 h; procedure, shortened: as §2
Rattus norvegicus [23] = experiment: Biodistribution of compound in rat bone marrow at 5 min after intravenous administration; format: ADME, organism-based; conditions: in vivo; procedure, shortened: as §2
Rattus norvegicus [24] = experiment: Biodistribution of compound in rat brain after 5 min of administration; format: ADME, organism-based; conditions: in vivo
Rattus norvegicus [25] = experiment: Biodistribution of compound in rat eye at 1440 min after intravenous administration; format: ADME, organism-based; conditions: in vivo, 24 h; procedure, shortened: as §2
Rattus norvegicus [26] = experiment: Biodistribution of compound in rat eye at 180 min after intravenous administration; format: ADME, organism-based; conditions: in vivo, 3 h; procedure, shortened: as §2
Rattus norvegicus [27] = experiment: Biodistribution of compound in rat eye at 360 min after intravenous administration; format: ADME, organism-based; conditions: in vivo, 6 h; procedure, shortened: as §2
Rattus norvegicus [28] = experiment: Biodistribution of compound in rat eye at 45 min after intravenous administration; format: ADME, organism-based; conditions: in vivo, 0.75 h; procedure, shortened: as §2
Rattus norvegicus [29] = experiment: Biodistribution of compound in rat eye at 5 min after intravenous administration; format: ADME, organism-based; conditions: in vivo; procedure, shortened: as §2
Rattus norvegicus [30] = experiment: Biodistribution of compound in rat eye at 90 min after intravenous administration; format: ADME, organism-based; conditions: in vivo, 1.5 h; procedure, shortened: as §2
Rattus norvegicus [31] = experiment: Biodistribution of compound in rat feces at 1440 min after intravenous administration; format: ADME, organism-based; conditions: in vivo, 24 h
Rattus norvegicus [32] = experiment: Biodistribution of compound in rat feces at 360 min after intravenous administration; format: ADME, organism-based; conditions: in vivo, 6 h
Rattus norvegicus [33] = experiment: Biodistribution of compound in rat liver after 5 min of administration.; format: ADME, organism-based; conditions: in vivo
Procedure, shortened: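 Female Sprague-Dawley rats (150–200 g) received the complex in normal saline (~12.5 μCi/mL) through a lateral tail vein at ~25 μCi/kg. Rats were killed by cervical dislocation 5 min after injection. Tissues were washed with saline, blotted, weighed and γ-counted to give percent injected dose/g tissue.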

Rattus norvegicus [34] = experiment: Biodistribution of compound in rat liver at 45 min after intravenous administration; format: ADME, organism-based; conditions: in vivo, 0.75 h; procedure, shortened: as §1
Rattus norvegicus [35] = experiment: Biodistribution of compound in rat blood at 45 min after intravenous administration; format: ADME, organism-based; conditions: in vivo, 0.75 h; procedure, shortened: as §2
Rattus norvegicus [36] = experiment: Biodistribution of compound in rat bone at 360 min after intravenous administration; format: ADME, organism-based, Bone element; conditions: in vivo, 6 h; procedure, shortened: as §2

Substance: Bis(1,2,3,5-tetramethylbenzene)technetium
- Dose/g (Rattus norvegicus [1]): 0.18 % dose/organ
- Dose/g (Rattus norvegicus [2]): 0.81 % dose/organ
- Dose/g (Rattus norvegicus [3]): 0.7 % dose/organ
- Dose/g (Rattus norvegicus [4]): 1.5 % dose/organ
- Dose/g (Rattus norvegicus [5]): 1.4 % dose/organ
- Dose/g (Rattus norvegicus [6]): 1.17 % dose/organ
- Dose/g (Rattus norvegicus [7]): 56 % dose/organ
- Dose/g (Rattus norvegicus [8]): 44 % dose/organ
- Dose/g (Rattus norvegicus [9]): 31 % dose/organ
- Dose/g (Rattus norvegicus [10]): 30 % dose/organ
- Dose/g (Rattus norvegicus [11]): 44 % dose/organ
- Dose/g (Rattus norvegicus [12]): 42 % dose/organ
- Dose/g (Rattus norvegicus [13]): 1.7 % dose/organ
- Dose/g (Rattus norvegicus [14]): 2.2 % dose/organ
- Dose/g (Rattus norvegicus [15]): 2.6 % dose/organ
- Dose/g (Rattus norvegicus [16]): 3.8 % dose/organ
- Dose/g (Rattus norvegicus [17]): 3.5 % dose/organ
- Dose/g (Rattus norvegicus [18]): 0.1 % dose/organ
- Dose/g (Rattus norvegicus [19]): 0.2 % dose/organ
- Dose/g (Rattus norvegicus [20]): 0.11 % dose/organ
- Dose/g (Rattus norvegicus [21]): 0.24 % dose/organ
- Dose/g (Rattus norvegicus [22]): 0.28 % dose/organ
- Dose/g (Rattus norvegicus [23]): 0.43 % dose/organ
- Dose/g (Rattus norvegicus [24]): 0.02%
- Dose/g (Rattus norvegicus [25]): 0.01 % dose/organ
- Dose/g (Rattus norvegicus [26]): 0.02 % dose
- Dose/g (Rattus norvegicus [27]): 0.022 % dose
- Dose/g (Rattus norvegicus [28]): 0.023 % dose
- Dose/g (Rattus norvegicus [29]): 0.03 % dose
- Dose/g (Rattus norvegicus [30]): 0.021 % dose
- Dose/g (Rattus norvegicus [31]): 30 % dose
- Dose/g (Rattus norvegicus [32]): 0.3 % dose
- Dose/g (Rattus norvegicus [33]): 0.67%
- Dose/g (Rattus norvegicus [34]): 4 % dose
- Dose/ml (Rattus norvegicus [35]): 0.51 % dose
- Dose/g (Rattus norvegicus [36]): 1.4 % dose
